Converted amounts (≈) assume the structure as drawn.
Tests used:
NCI-H23 = experiment: Antitumor activity against NCI-H23 cells; assay type: functional; settings: Homo sapiens; for TGI: read-out: Log TGI (converted)
A549 = experiment: Antitumor activity against A549 cells; assay type: functional; settings: Homo sapiens; for TGI: read-out: Log TGI (converted)
RPMI-8226 = experiment: Antitumor activity against RPMI-8226 cells; assay type: functional; settings: Homo sapiens; for TGI: read-out: Log TGI (converted)
ACHN = experiment: Antitumor activity against ACHN cells; assay type: functional; settings: Homo sapiens; for TGI: read-out: Log TGI (converted)
A498 = experiment: Antitumor activity against A498 cells; assay type: functional; settings: Homo sapiens; for TGI: read-out: Log TGI (converted)
SK-MEL-28 = experiment: Antitumor activity against SK-MEL-28 cells; assay type: functional; settings: Homo sapiens; for TGI: read-out: Log TGI (converted)
NCI-H226 = experiment: Antitumor activity against NCI-H226 cells; assay type: functional; settings: Homo sapiens; for CC50: read-out: Log LC50 (the source's name) (converted); for TGI: read-out: Log TGI (converted)
HCT-116 = experiment: Antitumor activity against HCT116 cells; assay type: functional; settings: Homo sapiens; for TGI: read-out: Log TGI (converted)
HCT-15 = experiment: Antitumor activity against HCT15 cells; assay type: functional; settings: Homo sapiens; for TGI: read-out: Log TGI (converted)
SK-MEL-2 = experiment: Antitumor activity against SK-MEL-2 cells; assay type: functional; settings: Homo sapiens; for TGI: read-out: Log TGI (converted)
[1] = Antitumor activity against HL60 (TB) cells; assay type: functional, HL-60(TB); settings: Homo sapiens, HL-60; for TGI: read-out: Log TGI (converted)
In short: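 NCI 60-cell-line in vitro screen (leukaemia subpanel). Compound tested at five 10-fold dilutions from 10^-4 to 10^-8 M. Dose-response parameters: GI50 (concentration giving 50% net growth inhibition), TGI (total growth inhibition) and LC50 (50% net cell death), each reported as log10 of molar concentration.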

NCI/ADR-RES = experiment: Antitumor activity against NCI/ADR-RES cells; assay type: functional; settings: Homo sapiens; for TGI: read-out: Log TGI (converted)
HCC 2998 = experiment: Antitumor activity against HCC2998 cells; assay type: functional; settings: Homo sapiens; for TGI: read-out: Log TGI (converted)
UO-31 = experiment: Antitumor activity against UO31 cells; assay type: functional; settings: Homo sapiens; for TGI: read-out: Log TGI (converted)
In short: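 Tested in the NCI 60-human-tumour-cell-line panel at five concentrations, in 10-fold dilutions from 10^-4 to 10^-8 M. Three parameters were taken from the dose-response data, each as log10 of the molar concentration: GI50 (50% net growth inhibition), TGI (total growth inhibition) and LC50 (50% net cell death).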

OVCAR-4 = experiment: Antitumor activity against OVCAR4 cells; assay type: functional; settings: Homo sapiens; for TGI: read-out: Log TGI (converted)
OVCAR-5 = experiment: Antitumor activity against OVCAR5 cells; assay type: functional; settings: Homo sapiens; for CC50: read-out: Log LC50 (the source's name) (converted); for TGI: read-out: Log TGI (converted)
HOP-62 = experiment: Antitumor activity against HOP62 cells; assay type: functional; settings: Homo sapiens; for CC50: read-out: Log LC50 (the source's name) (converted); for TGI: read-out: Log TGI (converted)
KM12 = experiment: Antitumor activity against KM12 cells; assay type: functional; settings: Homo sapiens; for CC50: read-out: Log LC50 (the source's name) (converted); for TGI: read-out: Log TGI (converted)
HT-29 = experiment: Antitumor activity against HT29 cells; assay type: functional; settings: Homo sapiens; for TGI: read-out: Log TGI (converted)
Escherichia coli = experiment: Antibacterial activity against Escherichia coli MTCC 448 after 18 hrs; assay type: functional; settings: MTCC 448, 18 h
In short: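 Disc diffusion (Kirby–Bauer) on Mueller-Hinton agar inoculated with fresh bacteria at 1-5 × 10^4 cfu mL-1. Compounds were dissolved in DMF at a range of concentrations, and discs were placed in triplicate. Plates were incubated at 30 °C for 18 h. MIC was taken as the lowest concentration giving no visible bacterial growth on the plate.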

NCI-H522 = experiment: Antitumor activity against NCI-H522 cells; assay type: functional; settings: Homo sapiens
IGROV-1 = experiment: Antitumor activity against IGROV1 cells; assay type: functional; settings: Homo sapiens
[2] = read-out: Log LC50 (the source's name) (converted)

O=C(NNS(=O)(=O)c1ccc(Cl)cc1Cl)c1cccnc1Nc1ccc(Cl)cc1 showed a GI50 (NCI-H23) of 17.4 µM, an LC50 (NCI-H23) greater than 100 µM and a TGI (NCI-H23) of 42.7 µM. For the same compound, the GI50 (A549) was 24.5 µM, the LC50 (A549) was greater than 100 µM and the TGI (A549) was 70.8 µM. For the same compound, the GI50 (RPMI-8226) was 17.8 µM, the LC50 (RPMI-8226) was greater than 100 µM and the TGI (RPMI-8226) was 53.7 µM. For the same compound, the GI50 (ACHN) was 29.5 µM, the LC50 (ACHN) was greater than 100 µM and the TGI (ACHN) was 93.3 µM. It also gave a GI50 (A498) of 25.1 µM, an LC50 (A498) of 91.2 µM and a TGI (A498) of 47.9 µM. It also gave a GI50 (SK-MEL-28) of 35.5 µM, an LC50 (SK-MEL-28) greater than 100 µM and a TGI (SK-MEL-28) greater than 100 µM. The GI50 (NCI-H226) was 24 µM, the CC50 (NCI-H226) was greater than 100 µM and the TGI (NCI-H226) was 58.9 µM. For the same compound, the GI50 (HCT-116) was 15.5 µM, the LC50 (HCT-116) was 53.7 µM and the TGI (HCT-116) was 28.8 µM. The GI50 (HCT-15) was 33.1 µM, the LC50 (HCT-15) was 100 µM and the TGI (HCT-15) was greater than 100 µM. The GI50 (SK-MEL-2) was 18.6 µM, the LC50 (SK-MEL-2) was 97.7 µM and the TGI (SK-MEL-2) was 42.7 µM. It also gave a GI50 [1] of 24 µM, an LC50 [1] of 83.2 µM and a TGI [1] of 44.7 µM. For the same compound, the GI50 (NCI/ADR-RES) was 23.4 µM, the LC50 (NCI/ADR-RES) was greater than 100 µM and the TGI (NCI/ADR-RES) was 75.9 µM. It also gave a GI50 (HCC 2998) of 13.5 µM, an LC50 (HCC 2998) of 61.7 µM and a TGI (HCC 2998) of 28.8 µM. The GI50 (UO-31) was 37.2 µM, the LC50 (50% net cell death) (UO-31) was greater than 100 µM and the TGI (UO-31) was greater than 100 µM. For the same compound, the GI50 (OVCAR-4) was 28.8 µM, the LC50 (lethal concentration, 50%) (OVCAR-4) was greater than 100 µM and the TGI (OVCAR-4) was greater than 100 µM. It also gave a GI50 (OVCAR-5) of 26.3 µM, a CC50 (OVCAR-5) greater than 100 µM and a TGI (OVCAR-5) of 77.6 µM. It also gave a GI50 (HOP-62) of 16.6 µM, a CC50 (HOP-62) of 85.1 µM and a TGI (HOP-62) of 38 µM. For the same compound, the GI50 (KM12) was 13.8 µM, the CC50 (KM12) was 58.9 µM and the TGI (KM12) was 28.8 µM. The GI50 (HT-29) was 22.9 µM, the LC50 (HT-29) was greater than 100 µM and the TGI (HT-29) was 53.7 µM. The MIC (Escherichia coli) was 20 µg/mL (≈ 42.4 µM).

With CC(=O)Nc1ccc(S(=O)(=O)NNC(=O)c2cccnc2Nc2ccc(Cl)cc2)cc1 the GI50 (A549) was 32.4 µM, the LC50 (A549) was greater than 100 µM and the TGI (A549) was greater than 100 µM. For the same compound, the GI50 (RPMI-8226) was 28.8 µM, the LC50 (RPMI-8226) was greater than 100 µM and the TGI (RPMI-8226) was greater than 100 µM. The GI50 (ACHN) was 52.5 µM, the LC50 (ACHN) was greater than 100 µM and the TGI (ACHN) was 75.9 µM. For the same compound, the GI50 (A498) was 18.6 µM, the LC50 (A498) was greater than 100 µM and the TGI (A498) was greater than 100 µM. It also gave a GI50 (SK-MEL-28) of 23.4 µM, an LC50 (SK-MEL-28) greater than 100 µM and a TGI (SK-MEL-28) greater than 100 µM. For the same compound, the GI50 (NCI-H226) was 42.7 µM, the CC50 (NCI-H226) was greater than 100 µM and the TGI (NCI-H226) was greater than 100 µM. The GI50 (HCT-116) was 7.24 µM, the LC50 (HCT-116) was greater than 100 µM and the TGI (HCT-116) was greater than 100 µM. It also gave a GI50 (HCT-15) of 13.8 µM, an LC50 (HCT-15) greater than 100 µM and a TGI (HCT-15) greater than 100 µM. For the same compound, the GI50 [1] was 9.77 µM, the LC50 [1] was greater than 100 µM and the TGI [1] was greater than 100 µM. The GI50 (HCC 2998) was 8.32 µM, the LC50 (HCC 2998) was greater than 100 µM and the TGI (HCC 2998) was greater than 100 µM. For the same compound, the GI50 (UO-31) was 91.2 µM, the LC50 (50% net cell death) (UO-31) was greater than 100 µM and the TGI (UO-31) was greater than 100 µM. The GI50 (OVCAR-4) was 44.7 µM, the LC50 (lethal concentration, 50%) (OVCAR-4) was greater than 100 µM and the TGI (OVCAR-4) was greater than 100 µM. It also gave a GI50 (NCI-H522) of 6.46 µM, a CC50 (NCI-H522; [2]) greater than 100 µM and a TGI (NCI-H522; read-out: Log TGI (converted)) greater than 100 µM. For the same compound, the GI50 (IGROV-1) was 27.5 µM, the CC50 (IGROV-1; [2]) was greater than 100 µM and the TGI (IGROV-1; read-out: Log TGI (converted)) was greater than 100 µM. The GI50 (HOP-62) was greater than 100 µM, the CC50 (HOP-62) was greater than 100 µM and the TGI (HOP-62) was greater than 100 µM. The GI50 (KM12) was 4.17 µM, the CC50 (KM12) was greater than 100 µM and the TGI (KM12) was greater than 100 µM. For the same compound, the GI50 (HT-29) was 3.98 µM, the LC50 (HT-29) was greater than 100 µM and the TGI (HT-29) was greater than 100 µM. For the same compound, the MIC (Escherichia coli) was 18 µg/mL (≈ 39.1 µM).

In the case of O=C(NNS(=O)(=O)c1ccc(F)cc1)c1cccnc1Nc1ccc(Cl)cc1Cl, the GI50 (NCI-H23) is reported as 36.3 µM, the LC50 (NCI-H23) is reported as greater than 100 µM and the TGI (NCI-H23) is reported as greater than 100 µM. It also gave a GI50 (A549) of 17.4 µM, an LC50 (A549) of 97.7 µM and a TGI (A549) of 40.7 µM. It also gave a GI50 (ACHN) of 45.7 µM, an LC50 (ACHN) greater than 100 µM and a TGI (ACHN) greater than 100 µM. For the same compound, the GI50 (A498) was 17.4 µM, the LC50 (A498) was 77.6 µM and the TGI (A498) was 36.3 µM. The GI50 (SK-MEL-28) was 89.1 µM, the LC50 (SK-MEL-28) was greater than 100 µM and the TGI (SK-MEL-28) was greater than 100 µM. The GI50 (NCI-H226) was 29.5 µM, the CC50 (NCI-H226) was greater than 100 µM and the TGI (NCI-H226) was 97.7 µM. It also gave a GI50 (HCT-116) of 30.2 µM, an LC50 (HCT-116) greater than 100 µM and a TGI (HCT-116) greater than 100 µM. The GI50 (HCT-15) was 26.9 µM, the LC50 (HCT-15) was greater than 100 µM and the TGI (HCT-15) was greater than 83.2 µM. The GI50 (SK-MEL-2) was 42.7 µM, the LC50 (SK-MEL-2) was greater than 100 µM and the TGI (SK-MEL-2) was greater than 100 µM. It also gave a GI50 [1] of 25.1 µM, an LC50 [1] greater than 100 µM and a TGI [1] of 61.7 µM. It also gave a GI50 (NCI/ADR-RES) of 39.8 µM, an LC50 (NCI/ADR-RES) greater than 100 µM and a TGI (NCI/ADR-RES) greater than 100 µM. The GI50 (HCC 2998) was 30.2 µM, the LC50 (HCC 2998) was greater than 100 µM and the TGI (HCC 2998) was greater than 100 µM. The GI50 (OVCAR-4) was 38 µM, the LC50 (lethal concentration, 50%) (OVCAR-4) was greater than 100 µM and the TGI (OVCAR-4) was greater than 100 µM. The GI50 (OVCAR-5) was 52.5 µM, the CC50 (OVCAR-5) was greater than 100 µM and the TGI (OVCAR-5) was greater than 100 µM. It also gave a GI50 (HOP-62) of 30.9 µM, a CC50 (HOP-62) greater than 100 µM and a TGI (HOP-62) of 85.1 µM. The GI50 (KM12) was 22.9 µM, the CC50 (KM12) was greater than 100 µM and the TGI (KM12) was 49 µM. For the same compound, the GI50 (HT-29) was 21.9 µM, the LC50 (HT-29) was greater than 100 µM and the TGI (HT-29) was 57.5 µM. It also gave an MIC (Escherichia coli) of 15 µg/mL (≈ 32.9 µM).
